Assay results reported in ChEMBL document CHEMBL1149763, “Synthesis, in vitro antiproliferative activities, and Chk1 inhibitory properties of pyrrolo[3,4-a]carbazole-1,3-diones, pyrrolo[3,4-c]carbazole-1,3-diones, and 2-aminopyridazino[3,4-a]pyrrolo[3,4-c]carbazole-1,3,4,7-tetraone” (Eur J Med Chem, 2008).
Active and inactive are the calls of the source. The calls are words filed in the database; no cut-off is given here.

Tests used:
[1] = molecular target: T1, Serine/threonine-protein kinase Chk1 (Homo sapiens) (UniProt O14757); test: Inhibition of human Chk1 at 10 uM
T1 sequence (whole entry): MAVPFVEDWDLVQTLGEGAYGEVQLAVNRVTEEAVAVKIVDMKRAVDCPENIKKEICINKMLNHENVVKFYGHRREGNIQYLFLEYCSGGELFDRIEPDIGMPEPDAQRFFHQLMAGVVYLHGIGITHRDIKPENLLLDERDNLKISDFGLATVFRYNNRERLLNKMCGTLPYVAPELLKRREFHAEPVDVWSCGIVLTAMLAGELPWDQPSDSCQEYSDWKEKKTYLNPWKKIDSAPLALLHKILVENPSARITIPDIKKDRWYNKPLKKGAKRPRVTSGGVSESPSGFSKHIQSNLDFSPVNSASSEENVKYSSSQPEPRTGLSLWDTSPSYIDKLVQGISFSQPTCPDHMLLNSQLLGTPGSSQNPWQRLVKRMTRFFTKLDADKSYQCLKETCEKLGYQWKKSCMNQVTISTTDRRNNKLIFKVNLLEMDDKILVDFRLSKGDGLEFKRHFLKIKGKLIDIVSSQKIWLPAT
In short: (§1)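 Chk1, commercial or GST-Chk1 purified from baculovirus-infected Sf9 cell extracts. Percent inhibition measured at a single compound concentration; IC50 also determined.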

[2] = molecular target: T2, Serine/threonine-protein kinase Chk1 (Homo sapiens, UniProt O14757); test: Inhibition of human Chk1; in short: as §1
T2 sequence (O14757 whole entry): T1 sequence (whole entry)

L1210 = test: Antiproliferative activity against mouse L1210 cells by microculture tetrazolium assay; type: functional, cell-based
In short: (§2)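 Cells grown in RPMI 1640 with 10% fetal calf serum, 2 mM L-glutamine, penicillin/streptomycin and 10 mM HEPES (pH 7.4). Continuous exposure to graded compound concentrations for four doubling times. MTT (5 mg/mL) added, 4 h at 37 °C, formazan dissolved in DMSO, optical density read. IC50 is the concentration halving optical density relative to untreated controls.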

[3] = Antiproliferative activity against human […] cells microculture tetrazolium assay; type: functional, cell-based; in short: as §2
HT-29 = test: Antiproliferative activity against human HT29 cells microculture tetrazolium assay; type: functional, cell-based; in short: as §2
[4] = molecular target: Proto-oncogene tyrosine-protein kinase Src (Homo sapiens) (UniProt P12931); test: Inhibition of Src kinase at 10 uM
Chain of Proto-oncogene tyrosine-protein kinase Src (Homo sapiens) (P12931 2-536 limits assumed): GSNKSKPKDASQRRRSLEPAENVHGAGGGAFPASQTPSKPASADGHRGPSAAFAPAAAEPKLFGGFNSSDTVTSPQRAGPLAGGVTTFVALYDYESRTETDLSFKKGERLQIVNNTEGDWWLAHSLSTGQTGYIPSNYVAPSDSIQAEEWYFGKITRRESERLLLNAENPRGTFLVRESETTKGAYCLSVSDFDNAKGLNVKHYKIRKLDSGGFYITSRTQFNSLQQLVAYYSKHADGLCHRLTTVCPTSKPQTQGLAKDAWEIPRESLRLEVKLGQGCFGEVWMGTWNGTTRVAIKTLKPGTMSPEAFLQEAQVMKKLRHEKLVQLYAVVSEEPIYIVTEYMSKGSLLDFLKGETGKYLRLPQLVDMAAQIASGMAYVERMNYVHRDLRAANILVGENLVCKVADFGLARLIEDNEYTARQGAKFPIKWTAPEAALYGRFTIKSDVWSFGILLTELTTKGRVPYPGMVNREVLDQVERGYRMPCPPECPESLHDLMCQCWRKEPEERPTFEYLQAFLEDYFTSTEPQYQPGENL
In short: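 Radiometric Src kinase assay. 20 min at 30 °C, stopped with 0.85% orthophosphoric acid, captured on phosphocellulose filter, washed with orthophosphoric acid, dried with acetone.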

Compound: CCOC(=O)c1cc2c(c3c1[nH]c1ccccc13)C(=O)NC2=O
- inhibition [1]: 71.7%
- IC50 [2]: > 5 µM
- IC50 (L1210): 5.8 µM
- IC50 [3]: 2.3 µM
- IC50 (HT-29): 4 µM

Compound: CCOC(=O)c1c2c(c3[nH]c4ccccc4c3c1O)C(=O)NC2=O
- Activity [1]: inactive
- IC50 (L1210): 57.5 µM
- IC50 [3]: 33.6 µM
- IC50 (HT-29): 84.9 µM

Compound: O=C1NC(=O)C2C1c1[nH]c3ccccc3c1C1C(=O)OC(=O)C12 (stereo unspecified)
- inhibition [1]: 10.6%
- IC50 (L1210): 5.7 µM
- IC50 (HT-29): 6.2 µM

Compound: CCOC(=O)c1cc2c(c3c1[nH]c1ccccc13)C(=O)N(CO)C2=O
- inhibition [1]: 72.4%
- IC50 [2]: 0.21 µM
- IC50 (L1210): 5.5 µM
- IC50 [3]: 2.9 µM
- IC50 (HT-29): 3.9 µM
- inhibition [4]: 11.5%

Compound: O=c1[nH]c(=O)c2c1c1[nH]c3ccccc3c1c1c(=O)oc(=O)c21
- Activity [1]: inactive
- IC50 (L1210): 11.9 µM
- IC50 [3]: 10.7 µM
- IC50 (HT-29): 33 µM

Compound: O=C1NC(=O)c2c1c1c(c3c2[nH]c2ccccc23)C(=O)NC1
- inhibition [1]: 85.4%
- IC50 [2]: 0.05 µM
- IC50 (L1210): 45.8 µM
- IC50 [3]: 10.2 µM
- IC50 (HT-29): 8.2 µM

Compound: CCOC(=O)c1cc2c(c3[nH]c4ccccc4c13)C(=O)NC2=O
- inhibition [1]: 45.3%
- IC50 (L1210): 4.9 µM
- IC50 [3]: 3.8 µM
- IC50 (HT-29): 6.4 µM

Compound: O=C1NC(=O)c2c1c1[nH]cnc1c1[nH]c3ccccc3c21 [GRANULATIMIDE]
- IC50 [3]: 6.1 µM

Compound: CCOC(=O)c1c2c(c3[nH]c4ccccc4c3c1O)C(=O)N(CO)C2=O
- Activity [1]: inactive
- IC50 (L1210): 10.6 µM
- IC50 [3]: 11.5 µM
- IC50 (HT-29): 31.7 µM

Compound: O=C1NC(=O)c2c1cc(O)c1c2[nH]c2ccccc21
- inhibition [1]: 11%
- IC50 (L1210): 54.4 µM
- IC50 [3]: 34.4 µM
- IC50 (HT-29): 46.7 µM

Compound: O=C1NC(=O)c2c1c1c3ccccc3[nH]c1n1cncc21 [ISOGRANULATIMIDE]
- IC50 [3]: 13 µM

Compound: O=C1NC(=O)c2c1c1c(c3c2[nH]c2ccccc23)CNC1=O
- inhibition [1]: 71.7%
- IC50 [2]: 0.37 µM
- IC50 (L1210): 47 µM
- IC50 [3]: 58.9 µM
- IC50 (HT-29): > 100 µM
